Data set [1] has as its target T1, Free fatty acid receptor 1 (Homo sapiens, UniProt O14842). Description: Agonist activity at human GPR40 expressed in CHO cells assessed as intracellular calcium mobilization by FLIPR assay. The class given is functional, cell-based. The essentials:
(§1)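 Intracellular calcium flux read on a fluorometric imaging plate reader, giving EC50 (nM). Each reported value is the mean of at least 3 experiments, with standard deviations below 75% of the average.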

Data set [2] deals with Free fatty acid receptor 1 (Mus musculus, UniProt Q76JU9). Description: Agonist activity at mouse GPR40 expressed in CHO cells assessed as intracellular calcium mobilization by FLIPR assay. The class given is functional, cell-based. The gist of the method:
as §1

Data set [3] deals with T1, Free fatty acid receptor 1. Description: Inhibition of human GPR40 expressed in CHO cells by SPA based binding assay. The format is cell-based. The gist of the method: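 Scintillation proximity binding assay using receptor isolated from CHO cells overexpressing human GPR40, giving IC50 (nM). Each value is the mean of at least 3 experiments, with standard deviations below 75% of the average.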

Data set [4] deals with T1, Free fatty acid receptor 1. Description: Agonist activity at human GPR40 expressed in HEK293 cells assessed as [3H]IP3 production in presence of 10% human serum. The format is functional, cell-based. The gist of the method:
(§2)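 IP3 production was measured in human cells as EC50 (nM). One condition included 10% human serum and the other 0.4% serum albumin, to reflect plasma protein binding.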

The target in data set [5] is T1, Free fatty acid receptor 1. Description: Agonist activity at human GPR40 expressed in HEK293 cells assessed as [3H]IP3 production in presence of 0.4% serum albumin. The format is functional, cell-based. The essentials: as §2
In a further data set the target is Cytochrome P450 2C9 (Homo sapiens, UniProt P11712). Description: Inhibition of CYP2C9. The class given is ADME.
In another data set the target is Cytochrome P450 2D6 (Homo sapiens, UniProt P10635). Description: Inhibition of CYP2D6. The class given is ADME.
The next data set concerns the target Cytochrome P450 3A4 (Homo sapiens, UniProt P08684). Description: Inhibition of CYP3A4. The class given is ADME.
In data set [6] the target is Voltage-gated inwardly rectifying potassium channel KCNH2 (Homo sapiens, UniProt Q12809). Description: Inhibition of human ERG.
Data set [7] addresses Voltage-dependent L-type calcium channel subunit alpha-1C (Homo sapiens, UniProt Q13936). Description: Inhibition of Cav1.2 calcium channel.
A short description of data set [8]: Plasma clearance in mouse. The format is ADME, organism-based.
The nature of data set [9]: Volume of distribution in mouse. The class given is ADME, organism-based. The note with it: in vivo.
Data set [10] can be described thus: Half life in mouse. The note with it: in vivo. The format is ADME, organism-based.
Data set [11] in a line: Oral bioavailability in mouse. The format is ADME, organism-based. The following applies: in vivo.
Data set [12] can be described thus: Cmax in mouse. The class given is ADME, organism-based. The note with it: in vivo.
A short description of data set [13]: Tmax in mouse. The format is ADME, organism-based. The following applies: in vivo.
For the next data set, the system named is Mus musculus. Description: Inhibition of glucose AUC in dextrose-treated lean mouse blood at 10 mg/kg, po treated 1 hr prior to dextrose challenge by intraperitoneal glucose tolerance test. The format is functional.

Each structure is given as a SMILES string.

T1 sequence (O14842 whole entry): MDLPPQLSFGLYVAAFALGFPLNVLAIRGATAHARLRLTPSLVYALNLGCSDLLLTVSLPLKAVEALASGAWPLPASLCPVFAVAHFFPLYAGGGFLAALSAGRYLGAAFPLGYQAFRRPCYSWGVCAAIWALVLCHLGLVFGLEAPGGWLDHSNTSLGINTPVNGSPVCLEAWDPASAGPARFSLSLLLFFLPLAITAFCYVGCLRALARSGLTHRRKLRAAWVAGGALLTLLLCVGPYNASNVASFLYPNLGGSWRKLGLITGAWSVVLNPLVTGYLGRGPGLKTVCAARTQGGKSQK
Chain of Free fatty acid receptor 1 (Mus musculus, UniProt Q76JU9) (Q76JU9 whole entry): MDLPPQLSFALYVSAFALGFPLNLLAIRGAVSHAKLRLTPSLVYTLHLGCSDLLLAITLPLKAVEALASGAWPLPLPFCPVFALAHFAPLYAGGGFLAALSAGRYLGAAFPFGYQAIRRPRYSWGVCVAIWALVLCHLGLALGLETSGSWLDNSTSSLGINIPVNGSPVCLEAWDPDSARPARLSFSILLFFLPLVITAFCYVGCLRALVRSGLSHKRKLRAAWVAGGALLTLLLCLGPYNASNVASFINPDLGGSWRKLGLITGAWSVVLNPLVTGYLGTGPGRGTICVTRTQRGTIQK
Chain of Cytochrome P450 3A4 (P08684 whole entry): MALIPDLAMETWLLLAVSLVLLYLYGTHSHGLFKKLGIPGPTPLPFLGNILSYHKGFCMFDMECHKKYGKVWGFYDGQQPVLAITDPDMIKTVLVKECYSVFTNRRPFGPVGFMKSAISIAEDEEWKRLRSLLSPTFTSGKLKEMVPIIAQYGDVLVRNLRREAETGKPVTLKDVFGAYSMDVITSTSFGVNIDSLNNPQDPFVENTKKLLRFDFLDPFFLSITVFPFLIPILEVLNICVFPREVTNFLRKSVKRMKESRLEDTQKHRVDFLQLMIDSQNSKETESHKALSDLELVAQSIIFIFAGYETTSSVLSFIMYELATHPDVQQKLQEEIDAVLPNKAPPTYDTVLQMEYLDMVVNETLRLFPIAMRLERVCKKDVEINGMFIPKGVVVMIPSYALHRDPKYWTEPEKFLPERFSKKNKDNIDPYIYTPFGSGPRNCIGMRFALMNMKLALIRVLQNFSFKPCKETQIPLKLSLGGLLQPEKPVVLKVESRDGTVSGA
Chain of Voltage-dependent L-type calcium channel subunit alpha-1C (Q13936 whole entry): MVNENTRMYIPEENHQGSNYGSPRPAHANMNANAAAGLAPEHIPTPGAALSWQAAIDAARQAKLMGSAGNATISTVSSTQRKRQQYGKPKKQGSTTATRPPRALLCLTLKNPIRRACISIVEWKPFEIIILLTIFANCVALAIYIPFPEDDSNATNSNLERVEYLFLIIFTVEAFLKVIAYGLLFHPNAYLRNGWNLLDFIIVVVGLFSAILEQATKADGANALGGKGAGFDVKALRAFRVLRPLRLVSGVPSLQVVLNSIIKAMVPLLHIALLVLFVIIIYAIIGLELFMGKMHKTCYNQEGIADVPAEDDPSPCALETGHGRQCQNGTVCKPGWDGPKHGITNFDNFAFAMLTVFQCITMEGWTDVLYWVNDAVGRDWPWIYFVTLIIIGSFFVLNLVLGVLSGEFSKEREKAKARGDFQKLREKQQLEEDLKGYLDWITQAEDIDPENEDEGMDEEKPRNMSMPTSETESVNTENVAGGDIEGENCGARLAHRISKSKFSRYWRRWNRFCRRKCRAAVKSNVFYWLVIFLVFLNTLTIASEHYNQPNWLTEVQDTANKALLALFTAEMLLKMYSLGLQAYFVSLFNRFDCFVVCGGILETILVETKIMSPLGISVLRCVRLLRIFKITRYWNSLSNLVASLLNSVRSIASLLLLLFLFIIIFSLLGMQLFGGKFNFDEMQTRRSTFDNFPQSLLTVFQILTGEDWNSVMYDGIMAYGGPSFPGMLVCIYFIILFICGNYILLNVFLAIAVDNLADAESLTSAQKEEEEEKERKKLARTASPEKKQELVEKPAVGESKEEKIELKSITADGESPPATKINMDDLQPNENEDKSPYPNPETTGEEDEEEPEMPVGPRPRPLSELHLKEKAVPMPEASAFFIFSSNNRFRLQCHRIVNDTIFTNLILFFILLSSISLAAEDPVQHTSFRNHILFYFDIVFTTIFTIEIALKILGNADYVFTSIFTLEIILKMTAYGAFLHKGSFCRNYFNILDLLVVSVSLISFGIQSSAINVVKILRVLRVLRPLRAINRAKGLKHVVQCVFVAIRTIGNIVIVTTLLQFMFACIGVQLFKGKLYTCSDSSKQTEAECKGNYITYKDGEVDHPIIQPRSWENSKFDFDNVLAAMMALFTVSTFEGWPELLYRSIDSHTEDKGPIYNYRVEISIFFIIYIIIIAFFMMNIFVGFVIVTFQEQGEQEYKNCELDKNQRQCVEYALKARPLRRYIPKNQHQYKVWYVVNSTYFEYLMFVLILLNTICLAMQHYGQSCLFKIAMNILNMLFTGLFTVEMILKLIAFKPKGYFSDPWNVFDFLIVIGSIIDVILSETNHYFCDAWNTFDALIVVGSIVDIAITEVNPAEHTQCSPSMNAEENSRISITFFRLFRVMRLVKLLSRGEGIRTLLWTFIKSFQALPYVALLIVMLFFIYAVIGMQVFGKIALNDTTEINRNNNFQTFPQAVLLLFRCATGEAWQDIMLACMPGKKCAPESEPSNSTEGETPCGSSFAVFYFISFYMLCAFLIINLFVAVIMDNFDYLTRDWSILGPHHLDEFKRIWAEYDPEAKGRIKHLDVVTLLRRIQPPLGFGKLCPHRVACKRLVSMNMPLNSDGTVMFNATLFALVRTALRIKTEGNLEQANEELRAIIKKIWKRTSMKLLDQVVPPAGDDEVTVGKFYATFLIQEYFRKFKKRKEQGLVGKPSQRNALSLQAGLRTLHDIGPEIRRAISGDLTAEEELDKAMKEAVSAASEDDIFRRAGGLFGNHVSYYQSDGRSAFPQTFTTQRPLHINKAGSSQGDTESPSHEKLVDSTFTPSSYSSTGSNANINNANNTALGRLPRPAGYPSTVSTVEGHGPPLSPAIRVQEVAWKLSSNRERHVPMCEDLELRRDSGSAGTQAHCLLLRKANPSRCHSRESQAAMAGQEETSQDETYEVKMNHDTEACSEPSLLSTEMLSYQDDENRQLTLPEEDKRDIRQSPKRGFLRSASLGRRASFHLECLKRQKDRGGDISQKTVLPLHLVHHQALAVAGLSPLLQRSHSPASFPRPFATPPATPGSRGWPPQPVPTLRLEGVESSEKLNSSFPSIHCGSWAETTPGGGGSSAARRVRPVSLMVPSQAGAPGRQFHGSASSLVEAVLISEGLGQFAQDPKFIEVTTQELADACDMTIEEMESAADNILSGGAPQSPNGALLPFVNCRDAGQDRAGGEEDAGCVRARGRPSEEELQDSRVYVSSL
Chain of Cytochrome P450 2D6 (P10635 whole entry): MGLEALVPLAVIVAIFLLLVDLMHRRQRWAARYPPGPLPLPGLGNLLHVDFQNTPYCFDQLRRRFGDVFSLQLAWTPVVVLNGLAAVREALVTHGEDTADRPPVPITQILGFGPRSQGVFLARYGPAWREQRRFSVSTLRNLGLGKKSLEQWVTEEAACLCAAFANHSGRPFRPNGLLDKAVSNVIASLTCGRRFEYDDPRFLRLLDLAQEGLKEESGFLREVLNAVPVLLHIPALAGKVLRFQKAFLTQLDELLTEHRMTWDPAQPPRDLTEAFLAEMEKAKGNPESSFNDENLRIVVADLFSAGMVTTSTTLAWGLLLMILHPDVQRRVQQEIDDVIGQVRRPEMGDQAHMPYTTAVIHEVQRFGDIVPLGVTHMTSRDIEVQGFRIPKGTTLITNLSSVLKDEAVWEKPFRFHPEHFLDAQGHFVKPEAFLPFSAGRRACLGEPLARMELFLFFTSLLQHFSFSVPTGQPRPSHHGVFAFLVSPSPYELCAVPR
Chain of Voltage-gated inwardly rectifying potassium channel KCNH2 (Q12809 whole entry): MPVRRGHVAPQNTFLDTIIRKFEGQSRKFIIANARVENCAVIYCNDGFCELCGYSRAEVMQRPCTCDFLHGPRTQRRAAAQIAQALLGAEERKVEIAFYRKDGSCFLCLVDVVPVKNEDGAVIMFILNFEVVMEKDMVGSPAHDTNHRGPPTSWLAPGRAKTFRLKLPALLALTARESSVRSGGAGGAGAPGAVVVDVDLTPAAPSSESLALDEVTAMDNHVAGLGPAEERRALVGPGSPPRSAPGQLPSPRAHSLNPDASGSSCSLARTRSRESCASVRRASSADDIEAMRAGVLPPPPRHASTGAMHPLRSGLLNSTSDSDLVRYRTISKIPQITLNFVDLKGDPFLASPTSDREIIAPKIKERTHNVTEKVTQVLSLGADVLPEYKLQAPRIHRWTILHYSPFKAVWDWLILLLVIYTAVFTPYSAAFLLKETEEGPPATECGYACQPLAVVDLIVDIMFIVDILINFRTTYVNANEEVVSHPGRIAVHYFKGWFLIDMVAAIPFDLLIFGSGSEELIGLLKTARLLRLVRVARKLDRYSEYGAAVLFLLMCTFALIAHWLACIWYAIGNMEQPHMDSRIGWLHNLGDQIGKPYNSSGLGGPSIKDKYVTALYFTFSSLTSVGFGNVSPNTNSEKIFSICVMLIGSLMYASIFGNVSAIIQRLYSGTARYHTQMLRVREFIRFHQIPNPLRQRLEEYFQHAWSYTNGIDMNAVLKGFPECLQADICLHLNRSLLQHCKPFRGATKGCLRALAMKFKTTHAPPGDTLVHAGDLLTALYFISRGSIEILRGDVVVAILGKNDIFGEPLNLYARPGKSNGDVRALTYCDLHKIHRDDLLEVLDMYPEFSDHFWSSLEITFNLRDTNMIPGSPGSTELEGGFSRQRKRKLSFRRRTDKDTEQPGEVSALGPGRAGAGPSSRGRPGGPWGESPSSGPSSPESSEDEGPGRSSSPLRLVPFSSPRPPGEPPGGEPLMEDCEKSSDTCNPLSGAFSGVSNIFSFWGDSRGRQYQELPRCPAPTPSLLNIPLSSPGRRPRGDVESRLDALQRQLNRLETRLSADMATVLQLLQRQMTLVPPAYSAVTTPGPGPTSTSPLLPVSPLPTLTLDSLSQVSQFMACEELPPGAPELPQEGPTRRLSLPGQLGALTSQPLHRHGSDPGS

For `CC#CC(CC(=O)O)c1ccc(O[C@@H]2CCc3ccccc32)cc1` (mixture of isomers), the EC50 in data set [1] is 31 nM; in [2], 47 nM. Moreover, the IC50 in data set [3] is 42 nM.

For the molecule `CC#CC(c1ccc(Oc2ccc(C(F)(F)F)cc2OC(F)F)cc1)C1OC(=O)NC1=O` (racemic), the EC50 was 124 nM in data set [1], 266 nM in [2], 224 nM in [4] and 249 nM in data set [5]. This molecule registered an IC50 in data set [3] of 19 nM.

On to `CC#CC(CC(=O)O)c1ccc(OC2CCCC2)cc1` (racemic), for which the EC50 was 114 nM in data set [1] and 124 nM in [2]. Also, the IC50 in [3] stood at 312 nM.

`CC#CC(CC(=O)O)c1ccc(Oc2ccc(C#N)c3ccccc23)cc1` (racemic): the EC50 was 53 nM in data set [1], 93 nM in data set [2], 172 nM in [4] and 247 nM in data set [5]. Further, the IC50 in [3] was 13 nM.

Turning to `CC#C[C@H](c1ccc(Oc2ccc(C(F)(F)F)cc2OC(F)F)cc1)[C@H]1OC(=O)NC1=O` (racemic), the EC50 in data set [1] stood at 7580 nM; in data set [2], 7060 nM. Further, the IC50 in [3] amounted to 2410 nM.

Turning to `CC#CC(CC(=O)O)c1ccc(Oc2ccc(C#N)cc2Br)cc1` (racemic), the values for the EC50 in [1] and in data set [2] were 85 nM and 88 nM, respectively. In data set [3], this molecule gave an IC50 of 36 nM.

On to `CC#CC(CC(=O)O)c1ccc(Oc2ccc(C(F)(F)F)c3ccccc23)cc1` (racemic), for which the EC50 in data set [1] turned out to be 1400 nM; in [2], 1250 nM. Moreover, the half-maximal inhibitory concentration (IC50) in [3] is 211 nM.

Regarding `O=C(O)C(Cc1ccc(Oc2ccc(C(F)(F)F)cc2Cl)cc1)C(=O)O`, the EC50 in data set [1] is 970 nM.

For the molecule `CC#CC(c1ccc(OCc2ccccc2)cc1)C1OC(=O)NC1=O` (racemic), the EC50 stood at 954 nM in data set [1] and 3710 nM in [2]. In data set [3], this molecule registered an IC50 of 4400 nM.

For the molecule `CC#CC(CC(=O)O)c1ccc(Oc2ccc(C#N)cc2Cl)cc1` (racemic), the EC50 in data set [1] was 42 nM; in data set [2], 48 nM; in [4] it was 519 nM; in data set [5], 597 nM. The same molecule returned an IC50 in [3] of 23 nM.

For `CC#CC(CC(=O)O)c1ccc(Oc2ncc(C(F)(F)F)cc2Cl)cc1` (racemic), the EC50 was 108 nM in [1], 95 nM in [2] and 409 nM in data set [4]. Also, the IC50 in data set [3] stood at 30 nM.

Regarding `CC#CC(CC(=O)O)c1ccc(OC2CCCc3nc(-c4ccc(C)cc4)sc32)cc1` (mixture of isomers), the EC50 in data set [1] was determined as 51 nM; in data set [2], 100 nM. Further, the IC50 in data set [3] amounted to 23 nM.

As for `CC(CC(=O)O)c1ccc(Oc2ccc(Cl)cc2Cl)cc1` (racemic), the EC50 in data set [1] was 2480 nM.

As to `CC#C[C@]1(c2ccc(Oc3ccc(C(F)(F)F)cc3Cl)cc2)C[C@H]1C(=O)O` (racemic), the results for the EC50 in data set [1] and in data set [2] were 24500 nM and greater than 40000 nM, respectively. In data set [3], the IC50 was greater than 10000 nM.

`CC#C[C@]1(c2ccc(Oc3ccc(C(F)(F)F)cc3Cl)cc2)C[C@@H]1C(=O)O` (racemic): the 50% effective concentration (EC50) in [1] amounted to 2820 nM; in data set [2], 871 nM. Besides, the IC50 in data set [3] is 3440 nM.

On to `CC#CC(CC(=O)O)c1ccc(Oc2nccnc2C#N)cc1` (racemic), for which the EC50 in data set [1] turned out to be 1580 nM; in data set [2], 985 nM. The IC50 in [3] worked out at 2490 nM.

As to `CC#CC(CC(=O)O)c1ccc(Oc2ncc(Br)cn2)cc1` (racemic), the EC50 was 1570 nM in data set [1] and 1480 nM in data set [2]. The molecule further yielded an IC50 in data set [3] of 433 nM.

Turning to `O=C(O)CCc1ccc(Oc2ccc(Cl)cc2Cl)cc1`, the EC50 in [1] is 1360 nM.

As for `CC#CC(CC(=O)O)c1ccc(Oc2ccc(C(F)(F)F)cc2OC(F)F)cc1F` (racemic), the EC50 in data set [1] amounted to 113 nM; in data set [2], 104 nM; in [4] it was 306 nM; in data set [5], 349 nM. The IC50 in [3] was 49 nM; at Cytochrome P450 2C9, 28000 nM; against Cytochrome P450 2D6, greater than 50000 nM; on Cytochrome P450 3A4 it was greater than 50000 nM; in data set [6], 25000 nM; in data set [7], 25600 nM.

With `CC#CC(CC(=O)O)c1ccc(Oc2nccc3ccccc23)cc1` (racemic), the EC50 in data set [1] amounted to 394 nM; in data set [2], 149 nM. The molecule also came in with an IC50 in data set [3] of 342 nM.

`CC#CC(CC(=O)O)c1ccc(Oc2ccc(C(F)(F)F)cc2C)cc1` (racemic): the EC50 was found to be 94 nM in data set [1] and 127 nM in data set [2]. In data set [3], this molecule showed an IC50 of 40 nM.

As for `CC#CC(CC(=O)O)c1ccc(Oc2ccc(C(F)(F)F)cc2OC(F)F)cc1` (racemic), the EC50 worked out at 71 nM in data set [1], 77 nM in data set [2], 436 nM in data set [4] and 455 nM in data set [5]. In addition, the IC50 was 12 nM in [3]; greater than 50000 nM against Cytochrome P450 2C9; greater than 50000 nM against Cytochrome P450 2D6; greater than 50000 nM against Cytochrome P450 3A4; greater than 60000 nM in data set [6]; greater than 30000 nM in data set [7]. Further, the clearance in data set [8] was 0.49 mL/min/kg. In data set [9], this molecule showed a Vd of 0.31 L/kg. Further, the half-life in data set [10] was 7.8 h. In addition, in [11], the bioavailability turned out to be 112%. The same molecule had a Cmax in data set [12] of 12 µM. Also, in data set [13], the time to peak (Tmax) stood at 4 h. The inhibition in vivo at 10 mg/kg with Mus musculus is 66%.

Consider `O=C1NC(=O)C(Cc2ccc(Oc3ccc(F)cc3)cc2)S1` (stereo unspecified), for which, in [1], the concentration for a half-maximal effect (EC50) turned out to be 474 nM.

Take `O=C(O)CCc1ccc(Oc2ccc(C(F)(F)F)cc2Cl)cc1`: in data set [1], the EC50 was determined as 686 nM.

With `CC#C[C@@H](c1ccc(Oc2ccc(C(F)(F)F)cc2OC(F)F)cc1)[C@H]1OC(=O)NC1=O` (racemic), the figures for the EC50 in [1] and in data set [2] were 130 nM and 136 nM, respectively. The results for the IC50 (in data set [3]; at Cytochrome P450 3A4; in data set [7]) were 151 nM, greater than 50000 nM and 5100 nM, respectively. In [8], this molecule showed a clearance of 0.85 mL/min/kg. Besides, in data set [9], the Vd is 0.47 L/kg. Further, the half-life in data set [10] is 7 h. Further, the bioavailability in data set [11] is 93%. This molecule also had a Cmax in data set [12] of 5.5 µM. The Tmax in data set [13] worked out at 4.7 h.
